Measured values from ChEMBL document CHEMBL5303300, “EUbOPEN Chemogenomics Library - Multiplex” (2023).
Values joined by “and” are separate entries in the source; they are usually repeats but may differ in a detail not shown here. Equal entries are not always repeated.

System: Fibroblast
Test: Multiplex assay against human fibroblast
Format: toxicity, cell-based
Details: number of replicates 2
In short: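 Tubulin, mitochondrial-mass and membrane-permeability phenotypes are per cents of healthy-nucleus cells. Cells were gated by CellPathfinder machine learning into Hoechst high-intensity objects or normal cells, normal cells into healthy, pyknosed or fragmented nuclei, and pyknosed cells into mitotic or apoptotic. Before that, live cells stained at seeding with Hoechst33342, BioTracker Green Microtubule Cytoskeleton Dye, MitoTracker Red and Annexin V Alexa Fluor 680 were imaged on a CQ1 microscope at 37°C and 5% CO2 after compound addition.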

[1] = 12 h, 1 µM, compound concentration 1 uM
[2] = 12 h, 10 µM, compound concentration 10 uM
[3] = 24 h, 1 µM, compound concentration 1 uM
[4] = 24 h, 10 µM, compound concentration 10 uM
[5] = 48 h, 1 µM, compound concentration 1 uM
[6] = 48 h, 10 µM, compound concentration 10 uM

For `COc1cc(Br)c(S(=O)(=O)Nc2ccc(C(F)(F)F)c(O[C@@H]3CCN(C)C3)c2)cc1OC`, the “Population Apoptotic (%)” value [1] was 54% and 48%, the “Population Fragmented Nuclei (%)” value [1] was 13% and 15% and the “Population Healthy Nuclei (%)” value [1] was 71% and 63%. For the same compound, the “Population Hoechst High Intensity Objects (%)” value [1] was 0%, the “Population Membrane Permeable-Phenotype (%)” value [1] was 3% and 4% and the “Population Mitochondria Different-Phenotype (%)” value [1] was 0%. For the same compound, the “Population Mitotic Cells (%)” value [1] was 45% and 51%, the “Population Normal (%)” value [1] was 100% and 99% and the “Population Pyknosed Nuclei (%)” value [1] was 14% and 21%. For the same compound, the “Population Tubulin-Different-Phenotype (%)” value [1] was 8% and 14%, the “Total Cell Count” value [1] was 161 and 215 and the “Population Apoptotic (%)” value [2] was 42% and 34%. For the same compound, the “Population Fragmented Nuclei (%)” value [2] was 12% and 15%, the “Population Healthy Nuclei (%)” value [2] was 61% and 63% and the “Population Hoechst High Intensity Objects (%)” value [2] was 0%. The “Population Membrane Permeable-Phenotype (%)” value [2] was 8% and 7%, the “Population Mitochondria Different-Phenotype (%)” value [2] was 1% and 0% and the “Population Mitotic Cells (%)” value [2] was 57% and 65%. The “Population Normal (%)” value [2] was 100%, the “Population Pyknosed Nuclei (%)” value [2] was 25% and 21% and the “Population Tubulin-Different-Phenotype (%)” value [2] was 36% and 23%. The “Total Cell Count” value [2] was 164 and 244, the “Population Apoptotic (%)” value [3] was 50% and 65% and the “Population Fragmented Nuclei (%)” value [3] was 12% and 16%. The “Population Healthy Nuclei (%)” value [3] was 67% and 62%, the “Population Hoechst High Intensity Objects (%)” value [3] was 0% and the “Population Membrane Permeable-Phenotype (%)” value [3] was 6% and 7%. For the same compound, the “Population Mitochondria Different-Phenotype (%)” value [3] was 0% and 3%, the “Population Mitotic Cells (%)” value [3] was 50% and 34% and the “Population Normal (%)” value [3] was 99% and 100%. For the same compound, the “Population Pyknosed Nuclei (%)” value [3] was 19% and 20%, the “Population Tubulin-Different-Phenotype (%)” value [3] was 13% and 16% and the “Total Cell Count” value [3] was 157 and 207. For the same compound, the “Population Apoptotic (%)” value [4] was 53% and 68%, the “Population Fragmented Nuclei (%)” value [4] was 17% and 15% and the “Population Healthy Nuclei (%)” value [4] was 63% and 69%. The “Population Hoechst High Intensity Objects (%)” value [4] was 0%, the “Population Membrane Permeable-Phenotype (%)” value [4] was 10% and 6% and the “Population Mitochondria Different-Phenotype (%)” value [4] was 4% and 3%. The “Population Mitotic Cells (%)” value [4] was 46% and 31%, the “Population Normal (%)” value [4] was 100% and the “Population Pyknosed Nuclei (%)” value [4] was 19% and 15%. The “Population Tubulin-Different-Phenotype (%)” value [4] was 36% and 23%, the “Total Cell Count” value [4] was 163 and 231 and the “Population Apoptotic (%)” value [5] was 66% and 76%. For the same compound, the “Population Fragmented Nuclei (%)” value [5] was 11% and 18%, the “Population Healthy Nuclei (%)” value [5] was 72% and 69% and the “Population Hoechst High Intensity Objects (%)” value [5] was 0%. The “Population Membrane Permeable-Phenotype (%)” value [5] was 5% and 4%, the “Population Mitochondria Different-Phenotype (%)” value [5] was 1% and the “Population Mitotic Cells (%)” value [5] was 33% and 24%. For the same compound, the “Population Normal (%)” value [5] was 100%, the “Population Pyknosed Nuclei (%)” value [5] was 15% and 12% and the “Population Tubulin-Different-Phenotype (%)” value [5] was 10% and 7%. The “Total Cell Count” value [5] was 154 and 204, the “Population Apoptotic (%)” value [6] was 64% and 55% and the “Population Fragmented Nuclei (%)” value [6] was 19% and 16%. The “Population Healthy Nuclei (%)” value [6] was 71%, the “Population Hoechst High Intensity Objects (%)” value [6] was 0% and the “Population Membrane Permeable-Phenotype (%)” value [6] was 9% and 4%. The “Population Mitochondria Different-Phenotype (%)” value [6] was 0% and 1%, the “Population Mitotic Cells (%)” value [6] was 35% and 44% and the “Population Normal (%)” value [6] was 100%. For the same compound, the “Population Pyknosed Nuclei (%)” value [6] was 8% and 12%, the “Population Tubulin-Different-Phenotype (%)” value [6] was 17% and 9% and the “Total Cell Count” value [6] was 156 and 218.

`CCN1CCN(Cc2ccc(C(=O)Nc3ccc(C)c(Oc4ccc5c(c4)CC(=O)N5)c3)cc2C(F)(F)F)CC1.Cl.Cl` was tested, and the “Population Apoptotic (%)” value [1] was 32% and 37%, the “Population Fragmented Nuclei (%)” value [1] was 14% and 13% and the “Population Healthy Nuclei (%)” value [1] was 59% and 62%. The “Population Hoechst High Intensity Objects (%)” value [1] was 0%, the “Population Membrane Permeable-Phenotype (%)” value [1] was 2% and 6% and the “Population Mitochondria Different-Phenotype (%)” value [1] was 2% and 1%. For the same compound, the “Population Mitotic Cells (%)” value [1] was 67% and 62%, the “Population Normal (%)” value [1] was 100% and 99% and the “Population Pyknosed Nuclei (%)” value [1] was 25% and 23%. For the same compound, the “Population Tubulin-Different-Phenotype (%)” value [1] was 27%, the “Total Cell Count” value [1] was 230 and 264 and the “Population Apoptotic (%)” value [2] was 47% and 35%. The “Population Fragmented Nuclei (%)” value [2] was 22% and 13%, the “Population Healthy Nuclei (%)” value [2] was 58% and 61% and the “Population Hoechst High Intensity Objects (%)” value [2] was 0%. The “Population Membrane Permeable-Phenotype (%)” value [2] was 8%, the “Population Mitochondria Different-Phenotype (%)” value [2] was 11% and 14% and the “Population Mitotic Cells (%)” value [2] was 52% and 64%. The “Population Normal (%)” value [2] was 99% and 100%, the “Population Pyknosed Nuclei (%)” value [2] was 18% and 25% and the “Population Tubulin-Different-Phenotype (%)” value [2] was 78% and 73%. For the same compound, the “Total Cell Count” value [2] was 298 and 282, the “Population Apoptotic (%)” value [3] was 47% and 46% and the “Population Fragmented Nuclei (%)” value [3] was 21% and 16%. The “Population Healthy Nuclei (%)” value [3] was 61% and 59%, the “Population Hoechst High Intensity Objects (%)” value [3] was 0% and the “Population Membrane Permeable-Phenotype (%)” value [3] was 3% and 1%. The “Population Mitochondria Different-Phenotype (%)” value [3] was 2% and 4%, the “Population Mitotic Cells (%)” value [3] was 52% and 53% and the “Population Normal (%)” value [3] was 99% and 100%. The “Population Pyknosed Nuclei (%)” value [3] was 17% and 23%, the “Population Tubulin-Different-Phenotype (%)” value [3] was 28% and 20% and the “Total Cell Count” value [3] was 278 and 269. The “Population Apoptotic (%)” value [4] was 59% and 68%, the “Population Fragmented Nuclei (%)” value [4] was 15% and 7% and the “Population Healthy Nuclei (%)” value [4] was 57% and 51%. For the same compound, the “Population Hoechst High Intensity Objects (%)” value [4] was 0% and 1%, the “Population Membrane Permeable-Phenotype (%)” value [4] was 8% and 5% and the “Population Mitochondria Different-Phenotype (%)” value [4] was 27% and 45%. The “Population Mitotic Cells (%)” value [4] was 40% and 31%, the “Population Normal (%)” value [4] was 99% and 98% and the “Population Pyknosed Nuclei (%)” value [4] was 26% and 40%. For the same compound, the “Population Tubulin-Different-Phenotype (%)” value [4] was 89% and 78%, the “Total Cell Count” value [4] was 258 and 216 and the “Population Apoptotic (%)” value [5] was 88% and 73%. The “Population Fragmented Nuclei (%)” value [5] was 23% and 20%, the “Population Healthy Nuclei (%)” value [5] was 67% and 61% and the “Population Hoechst High Intensity Objects (%)” value [5] was 0%. For the same compound, the “Population Membrane Permeable-Phenotype (%)” value [5] was 4% and 6%, the “Population Mitochondria Different-Phenotype (%)” value [5] was 4% and 5% and the “Population Mitotic Cells (%)” value [5] was 12% and 26%. The “Population Normal (%)” value [5] was 100% and 99%, the “Population Pyknosed Nuclei (%)” value [5] was 8% and 18% and the “Population Tubulin-Different-Phenotype (%)” value [5] was 28% and 27%. The “Total Cell Count” value [5] was 282 and 246, the “Population Apoptotic (%)” value [6] was 89% and 92% and the “Population Fragmented Nuclei (%)” value [6] was 9% and 18%. The “Population Healthy Nuclei (%)” value [6] was 44% and 41%, the “Population Hoechst High Intensity Objects (%)” value [6] was 1% and 2% and the “Population Membrane Permeable-Phenotype (%)” value [6] was 13% and 12%. For the same compound, the “Population Mitochondria Different-Phenotype (%)” value [6] was 48% and 61%, the “Population Mitotic Cells (%)” value [6] was 10% and 7% and the “Population Normal (%)” value [6] was 98% and 97%. The “Population Pyknosed Nuclei (%)” value [6] was 46% and 39%, the “Population Tubulin-Different-Phenotype (%)” value [6] was 78% and 93% and the “Total Cell Count” value [6] was 190 and 197.
